Data from PubChem BioAssay AID743256 (The Scripps Research Institute Molecular Screening Center, 2014).
Out of some 2,900 compounds screened, about 1,300 (45%) were called active. The set was probably picked from earlier hits. The list is a sample of the results. Values without a mark were called inactive.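 How the source made its calls: active means mean inhibition over the triplicate runs exceeds the activity threshold set in the earlier primary screen (cut at about 20% in these data); inactive means the rest.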

Biological target: Disintegrin and metalloproteinase domain-containing protein 10 (Homo sapiens) (UniProt O14672)
Sequence (O14672 214-748 limits assumed): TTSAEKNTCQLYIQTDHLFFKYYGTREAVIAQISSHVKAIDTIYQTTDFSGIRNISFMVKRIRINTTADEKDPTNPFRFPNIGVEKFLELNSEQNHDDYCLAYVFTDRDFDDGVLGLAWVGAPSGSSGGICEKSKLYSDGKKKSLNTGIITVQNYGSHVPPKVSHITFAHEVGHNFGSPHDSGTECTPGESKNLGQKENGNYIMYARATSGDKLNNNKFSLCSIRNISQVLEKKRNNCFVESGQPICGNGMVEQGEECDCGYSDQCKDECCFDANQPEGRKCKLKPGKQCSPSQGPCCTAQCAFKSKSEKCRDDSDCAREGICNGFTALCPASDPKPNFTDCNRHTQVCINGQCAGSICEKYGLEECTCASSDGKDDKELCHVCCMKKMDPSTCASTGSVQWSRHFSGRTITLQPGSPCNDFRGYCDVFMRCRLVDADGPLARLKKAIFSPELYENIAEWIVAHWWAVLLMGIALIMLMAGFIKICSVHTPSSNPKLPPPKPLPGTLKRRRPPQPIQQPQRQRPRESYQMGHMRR
Assay: blockers of ADAM10 peptide cleavage – biochemical, FRET, human ADAM10, counter-screen for ADAM17 exosite inhibitor project (AID 743256);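 further: 0% = DMSO wells and 100% = marimastat wells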
Conditions: recombinant ADAM10, EDANS/DABCYL FRET peptide cleavage, 3 h; at 6.95 µM; hits give high values
How it was run: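 System: ADAM10; Buffer or medium: HEPES/Brij buffer, pH 7.5; Also added: DM2 FRET peptide substrate; Compound dosing: single nominal concentration per compound; Times: 30 min plus 3 h, 25 °C; Detection: EDANS fluorescence, excitation 359 nm, emission 460 nm; Read-out basis: percent inhibition scaled between DMSO and marimastat control wells; Benchmarks: marimastat and DMSO wells.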

Row | SMILES | inhibition
1 | O=C(C[C@H]1C(=O)N(c2ccc(F)c(F)c2)C[C@@H]1Cc1ccccc1)Nc1ccccc1 | 26.5% (active)
2 | COc1ccc(-c2cc(C3CCN(c4ncccc4[N+](=O)[O-])CC3)[nH]n2)cc1 | 27.1% (active)
3 | COc1cc(/C=N/n2c(C)n[nH]c2=S)ccc1OCc1ccccc1 | -1.14%
4 | COCCNC(=O)C(c1ccc(C)o1)N(Cc1ccccc1)C(=O)Cn1nnc2ccccc21 (centres undefined) | -7.67%
5 | Cc1cc(NC(=O)CN2C(=O)NC(CC(C)C)C2=O)no1 (centres undefined) | 26.2% (active)
6 | CCn1c(Cc2cccs2)nnc1SCC(=O)c1ccc(C)cc1 | 2.71%
7 | CN(C)c1ccc(NC(=O)NC2CCCCN(Cc3ccc(Cl)cc3)C2=O)cc1 (centres undefined) | 1.4%
8 | CCN1C(=O)C(CC(=O)Nc2cc(C)ccc2C)SC1=Nc1ccc(S(N)(=O)=O)cc1 (centres undefined) | 5.34%
9 | CC(C)N(C(=O)[C@H]1C[C@H](CC(=O)NC(C)(C)C)C(=O)N2CCc3c([nH]c4ccc(Cl)cc34)[C@]12C)C(C)C | 15.5%
10 | COc1ccc(-c2ccc(CN3C(CC(C)C)C(=O)N(Cc4cn(CC5CCCCC5)nn4)CCS3(=O)=O)cc2)cc1 (centres undefined) | 26.9% (active)
11 | COc1ccc(C(CNC(=O)c2cc(S(=O)(=O)Nc3cccc(C)c3)ccc2C)N2CCCC2)cc1 (centres undefined) | 6.83%
12 | COc1cc(C2CC(=O)N3CN(Cc4ccccc4)CSC3=C2C#N)ccc1OCc1ccccc1 (centres undefined) | 26.5% (active)
13 | COC(=O)N(C)C[C@@H]1OCc2cnnn2CCCC(=O)N([C@@H](C)CO)C[C@@H]1C | -8.98%
14 | Cc1ccc(S(=O)(=O)N2CCN(C(=O)COC(=O)c3c(C)cc(C)cc3C)CC2)c(C)c1 | 18.9%
15 | Cc1ccc(C(=O)Nc2ccc(C)c(S(=O)(=O)N(C)C)c2)s1 | 19.2%
16 | CCc1cccc(NC(=O)COC(=O)C2CCN(c3ccc(C(F)(F)F)cn3)CC2)c1 | 25.6% (active)
17 | O=C1[C@H]2[C@@H](c3ccc(C(F)(F)F)cc3)N[C@]3(CCCN(Cc4ccc(Br)cc4)C3=O)[C@H]2C(=O)N1Cc1ccccc1 | 32.2% (active)

Row | SMILES | inhibition
18 | O=C(COC(=O)c1ccccc1)Nc1ccccc1Sc1ccccc1 | 20.3% (active)
19 | COc1ccccc1C(=O)NCC(=O)OCC(=O)NNC(=O)c1ccc(Br)cc1 | 3.18%
20 | Cc1ccc(Cn2nnc3c(=O)[nH]c(C4CCN(S(=O)(=O)/C=C/c5ccccc5)CC4)nc32)cc1 | 41.6% (active)
21 | COc1ccc(S(=O)(=O)N2CCCCC2)cc1Br | 10.7%
22 | C=CCC[C@@H](Cc1ccc(F)cc1)C(=O)O[C@H](CNC(=O)[C@H](CC=C)CC(=O)N(CCO)Cc1ccccc1)c1ccccc1 | 45.3% (active)
23 | C=C(C)COc1ccc(-c2n[nH]c(C)c2-c2ccccc2)c(O)c1 | 40.8% (active)
24 | COc1ccc(C(=O)Nc2ccc(C3(C#N)CCCC3)cc2)cc1OC | -1.52%
25 | O=C(NCc1ccccc1)C1=C[C@@H](c2ccc(C(F)(F)F)cc2)C[C@@H](OCc2ccc(CO)cc2)O1 | 44.5% (active)
26 | Cc1ccc(NC(=S)NNC(=O)CSc2nnc(SCc3ccccc3Cl)s2)cc1 | 37.1% (active)
27 | CCOc1ccc(-n2c(SCC(=O)Nc3cc(C)c(NC(=O)c4ccccc4)cc3OC)nnc2-c2cccs2)cc1 | 8.96%
28 | CCOc1ccc(OCC)c(-c2c(=O)n(OCc3ccc(Cl)cc3)c3ccccc3[n+]2[O-])c1 | -2.21%
29 | CC1(C)C=Cc2c(ccc3c2OC[C@@H](c2ccc(O)cc2O)C3)O1 | 24.2% (active)
30 | CC(C)(C)OC(=O)N1CCC(NC(=O)c2[nH]cnc2C(=O)N[C@@H](Cc2ccccc2)C(=O)OCc2ccccc2)CC1 | 35.8% (active)
31 | O=C(Nc1ccc(C(=O)NCc2ccccc2Cl)cc1)C1=CSCCO1 | 9.95%
32 | COc1ccc(CC(N)c2csc(NC(=O)NC(c3ccccc3)c3ccccc3)n2)cc1 (centres undefined) | 5.76%
33 | Cc1sc2nc(SCC(=O)c3ccc(O)c(O)c3)n(Cc3ccco3)c(=O)c2c1C | 16.8%
34 | O=C(Nn1c(SCc2ccc([N+](=O)[O-])cc2)nc2ccccc2c1=O)c1ccc(F)cc1 | 30.6% (active)
